Data published in ChEMBL document CHEMBL1255220, “Synthesis and antitumor effect in vitro and in vivo of substituted 1,3-dihydroindole-2-ones” (J Med Chem, 2010).
Activity calls are given as the source filed them. The rule behind the calls is not given here.

Experiments:
PC-3 [1] = test: Cytotoxicity against human PC3 cells after 72 hrs by WST-1 assay; type: functional, cell-based
How it was run: (§1)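 Cells seeded at 3×10³/well; next day serially diluted compound added in triplicate; 72 h at 37 °C, 5% CO₂. Viable cells measured with WST-1 reagent (1 h), absorbance 450 nm minus 690 nm reference. IC50 is mean ± SD of at least two experiments run in triplicate. MCF-7 grown in DMEM, PC3 in RPMI, each with 10% serum.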

MCF7 [2] = test: Cytotoxicity against human MCF7 cells after 72 hrs by WST-1 assay; type: functional, cell-based; how it was run: as §1
MDA-MB-231 = test: Cytotoxicity against human MDA-MB-231 cells; type: functional, cell-based
[3] = AUC in mouse at 5 mg/kg, iv; type: ADME, organism-based; set-up: dose 5 mg/kg, route intravenous; details: plasma
How it was run: (§2)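 Compound given as single iv dose to mice or rats. Plasma samples prepared by protein precipitation with acetonitrile containing 1 μg/mL internal standard (3:1 v/v). Analysed by UPLC-MS/MS on a C18 reversed-phase column at 40 °C with an acetonitrile–0.05% formic acid gradient. Half-life and AUC (h ng/mL) derived from the plasma levels.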

PC-3 [4] = test: Antitumor activity against human PC3 cells xenografted in sc dosed NMRI mouse assessed as tumor regression dose; type: functional
How it was run: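 1e7 PC3 cells (grown in RPMI + 10% FBS) in PBS/Matrigel 1:1 injected sc into female NMRI nude mice or female NIH-RNU nude rats. Compound dosed iv three times per week. Tumour regression dose recorded. Rat effective doses were estimated from mouse xenografts using a 0.5 mouse-to-rat conversion factor.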

MDA-MB-468 = test: Cytotoxicity against human MDA-MB-468 cells; type: functional, cell-based
[5] = Half life in mouse at 5 mg/kg, iv; type: ADME, organism-based; set-up: dose 5 mg/kg, route intravenous; details: in vivo; how it was run: as §2
[6] = Therapeutic index, ratio of MTD in rat to ED50 for antitumor activity against human PC3 cells xenografted in rat; type: cell-based, PC-3; details: in vivo, read-out: TI
How it was run: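 PC3 human prostate cancer cells (1e7, grown in RPMI + 10% FBS, suspended in PBS + Matrigel) were implanted sc in female nude rats (NIHRNU-M) or nude mice (NMRI/nude), with iv dosing 3×/week. Rat MTD came from a single iv dose. Effective rat doses were estimated from mouse xenografts using a mouse-to-rat conversion factor of 0.5. Index = rat toxic dose / rat effective dose.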

[7] = Toxicity in iv dosed rat assessed as maximum tolerated dose; details: in vivo
PC-3 [8] = test: Antitumor activity against human PC3 cells xenografted in sc dosed rat assessed as tumor regression dose; type: functional
[9] = target: Eukaryotic translation initiation factor 2 subunit 1 (Homo sapiens) (UniProt P05198); test: Inhibition of eIF2alpha autophosphorylation in human A2780 cells; type: cell-based
How it was run: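 MCF-7 (DMEM) and A2780 (RPMI 1640) cells, together with sublines made resistant by culture in rising concentrations of the parent oxindole, were treated with compound for 4 and 24 h respectively. Lysates (20 μg protein) separated by SDS-PAGE and blotted onto nitrocellulose. Phospho-eIF2α read by western blot: milk block, primary antibody overnight at 4 °C, HRP secondary antibody.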

[10] = target: Eukaryotic translation initiation factor 2 subunit 1 (Homo sapiens) (UniProt P05198); test: Induction of eIF2alpha phosphorylation in human MCF7 cells
[11] = AUC in rat at 10 mg/kg, iv; type: ADME, organism-based; set-up: dose 10 mg/kg, route intravenous; details: plasma; how it was run: as §2
[12] = Half life in rat at 10 mg/kg, iv; type: ADME, organism-based; set-up: dose 10 mg/kg, route intravenous; details: in vivo; how it was run: as §2
[13] = Half life in rat at 2.5 mg/kg, iv; type: ADME, organism-based; set-up: dose 2.5 mg/kg, route intravenous; details: in vivo; how it was run: as §2
[14] = AUC in rat at 2.5 mg/kg, iv; type: ADME, organism-based; set-up: dose 2.5 mg/kg, route intravenous; details: plasma; how it was run: as §2
[15] = Half life in rat at 5 mg/kg, iv; type: ADME, organism-based; set-up: dose 5 mg/kg, route intravenous; details: in vivo; how it was run: as §2
[16] = AUC in rat at 5 mg/kg, iv; type: ADME, organism-based; set-up: dose 5 mg/kg, route intravenous; details: plasma; how it was run: as §2
MCF7 [17] = test: Cytotoxicity against human MCF7 cells after 72 hrs at 0.5 uM by WST-1 assay; type: functional; details: MCF7, 72 h

Sequence of Eukaryotic translation initiation factor 2 subunit 1 (Homo sapiens) (P05198 whole entry): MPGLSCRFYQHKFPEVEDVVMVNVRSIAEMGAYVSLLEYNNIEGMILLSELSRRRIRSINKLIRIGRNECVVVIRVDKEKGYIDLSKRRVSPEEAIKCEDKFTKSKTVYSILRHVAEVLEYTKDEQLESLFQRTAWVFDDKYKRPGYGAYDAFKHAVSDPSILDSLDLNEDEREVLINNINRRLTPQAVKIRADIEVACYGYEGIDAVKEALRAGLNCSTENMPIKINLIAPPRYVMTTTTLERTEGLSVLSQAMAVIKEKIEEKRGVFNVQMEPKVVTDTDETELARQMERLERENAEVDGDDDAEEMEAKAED

Compound	IC50 (PC-3 [1]; Homo sapiens, PC-3, 72 h)	IC50 (MCF7 [2]; Homo sapiens, MCF7, 72 h)	other results
COc1ccc2c(c1C)NC(=O)[C@]2(c1ccc(O)cc1)C1CCCCCC1	2 nM	0.48 nM	
COc1ccc2c(c1C)NC(=O)[C@@]2(c1ccc(O)cc1)C1CCCCCC1	> 1000 nM	> 1000 nM	
O=C1Nc2c(ccc(F)c2F)C1(c1ccc(O)cc1)c1ccc(O)cc1	699 nM	20 nM	IC50 (MDA-MB-231): > 3000 nM; AUC [3]: 6770 ng·h/mL; Activity (PC-3 [4]): 5 mg/kg; IC50 (MDA-MB-468): 20 nM; half-life [5]: 1.7 h; selectivity ratio [6]: 0.4; MTD [7]: 1 mg/kg
O=C1Nc2c(C(F)(F)F)cccc2C1(c1ccc(O)cc1)C1CCCCCC1 (racemic)	91 nM	9.7 nM	Activity (PC-3 [8]): >20 mg/kg; Activity (PC-3 [4]): 20 mg/kg; selectivity ratio [6]: 4; MTD [7]: 40 mg/kg
O=C1Nc2c(C(F)(F)F)cccc2C1(c1ccc(O)cc1)n1ccnc1 (racemic)	> 1000 nM	> 1000 nM	inhibition [9]: inactive; induction [10]: inactive
Cc1cc(C)c2c(c1)C(c1ccc(O)cc1)(c1ccc(F)cc1)C(=O)N2 (racemic)	209 nM	40 nM	
Cc1cc(C)c2c(c1)C(c1ccc(O)cc1)(C1CCCCCC1)C(=O)N2 (racemic)	> 1000 nM	> 1000 nM	
Cc1cc(F)cc2c1NC(=O)C2(c1ccc(O)cc1)C1CCCCCC1 (racemic)	> 1000 nM	> 1000 nM	
Cc1ccc2c(c1C)NC(=O)C2(c1ccc(O)cc1)C1CCCCCC1 (racemic)	> 1000 nM	19 nM	
Cc1c(F)ccc2c1NC(=O)C2(c1ccc(O)cc1)C1CCCCCC1 (racemic)	30 nM	20 nM	
Cc1c(Cl)ccc2c1NC(=O)C2(c1ccc(O)cc1)C1CCCCCC1 (racemic)	150 nM	51 nM	
Cc1ccc2c(c1Cl)NC(=O)C2(c1ccc(O)cc1)C1CCCCCC1 (racemic)	17 nM	2.8 nM	
COc1ccc2c(c1C)NC(=O)C2(c1ccc(O)cc1)c1ccc(F)cc1 (racemic)	9 nM	6.3 nM	Activity (PC-3 [8]): <10 mg/kg; Activity (PC-3 [4]): 10 mg/kg; AUC [11]: 3950 ng·h/mL; selectivity ratio [6]: 3; MTD [7]: 15 mg/kg; half-life [12]: 1.5 h
COc1ccc2c(c1C)NC(=O)C2(c1ccc(O)cc1)C1CCCC1 (racemic)	111 nM	1 nM	
COc1ccc2c(c1C)NC(=O)C2(c1ccc(O)cc1)C1CCCCC1 (racemic)	28 nM	14 nM	
O=C1Nc2c(ccc(F)c2F)C1(c1ccccc1)c1ccc(O)cc1 (racemic)	8.9 nM	7.1 nM	
O=C1Nc2c(ccc(F)c2F)C1(c1ccc(O)cc1)c1ccc(F)cc1 (racemic)	8.6 nM	2.6 nM	half-life [13]: 0.8 h; AUC [3]: 1910 ng·h/mL; Activity (PC-3 [8]): <2.5 mg/kg; Activity (PC-3 [4]): 2.5 mg/kg; half-life [5]: 2.1 h; selectivity ratio [6]: 2; MTD [7]: 2.5 mg/kg; AUC [14]: 2530 ng·h/mL
COc1ccc2c(c1C)NC(=O)C2(c1ccc(O)cc1)C1CCCCCC1 (racemic)	12 nM	4.7 nM	inhibition [9]: inactive; Activity (PC-3 [8]): 10 mg/kg; Activity (PC-3 [4]): 20 mg/kg; induction [10]: inactive; AUC [11]: 5760 ng·h/mL; selectivity ratio [6]: 7; MTD [7]: 70 mg/kg; half-life [12]: 1.5 h
COc1ccc(C2(c3ccc(O)cc3)C(=O)Nc3c2ccc(F)c3F)cc1 (racemic)			IC50 (PC-3 [1]; pc-3): 2.2 nM; IC50 (MCF7 [2]; mcf7): 6.3 nM
Cc1ccc(C2(c3ccc(O)cc3)C(=O)Nc3c2ccc(F)c3F)cc1 (racemic)	0.8 nM	1.7 nM	
O=C1Nc2c(ccc(F)c2F)C1(c1ccc(O)cc1)C1CCCCC1 (racemic)			AUC [3]: 3550 ng·h/mL; Activity (PC-3 [8]): <10 mg/kg; Activity (PC-3 [4]): 10 mg/kg; half-life [15]: 1.1 h; IC50 (PC-3 [1]; pc-3): 32 nM; AUC [16]: 1350 ng·h/mL; half-life [5]: 1.6 h; IC50 (MCF7 [2]; mcf7): 13 nM; selectivity ratio [6]: 2; MTD [7]: 10 mg/kg
CCOc1ccc(C2(c3ccc(O)cc3)C(=O)Nc3c2ccc(F)c3F)cc1 (racemic)	24 nM	11 nM	

Compound	IC50 (PC-3 [1]; Homo sapiens, PC-3, 72 h)	IC50 (MCF7 [2]; Homo sapiens, MCF7, 72 h)	other results
CCCOc1ccc(C2(c3ccc(O)cc3)C(=O)Nc3c2ccc(F)c3F)cc1 (racemic)	> 1000 nM	356 nM	
CCCCCOc1ccc(C2(c3ccc(O)cc3)C(=O)Nc3c2ccc(F)c3F)cc1 (racemic)	> 1000 nM	> 1000 nM	
COc1ccc(C2(c3cccc(O)c3)C(=O)Nc3c2ccc(F)c3F)cc1 (racemic)	145 nM	196 nM	
O=C1Nc2c(ccc(F)c2F)C1(c1ccc(O)cc1)c1ccc(F)c(F)c1 (racemic)	19 nM	7.8 nM	
O=C1Nc2c(ccc(F)c2F)C1(c1ccc(O)cc1)c1cccs1 (racemic)	0.3 nM	82 nM	half-life [13]: 0.7 h; AUC [3]: 395 ng·h/mL; half-life [5]: 0.4 h; AUC [14]: 2630 ng·h/mL
O=C1Nc2c(ccc(F)c2F)C1(c1ccncc1)c1ccc(O)cc1 (racemic)	110 nM	37 nM	
O=C1Nc2c(ccc(F)c2F)C1(c1ccc(O)cc1)c1cccnc1 (racemic)	> 1000 nM	63 nM	
CCCC1(c2ccc(O)cc2)C(=O)Nc2c1ccc(F)c2F (racemic)	> 1000 nM	> 1000 nM	
CCCCCC1(c2ccc(O)cc2)C(=O)Nc2c1ccc(F)c2F (racemic)	1.1 nM	96 nM	
O=C1Nc2c(ccc(F)c2F)C1(c1ccc(O)cc1)C1CCCC1 (racemic)	8.2 nM	12 nM	half-life [13]: 1.1 h; AUC [3]: 1850 ng·h/mL; half-life [5]: 3.7 h; AUC [14]: 2400 ng·h/mL
O=C1Nc2c(ccc(F)c2F)C1(c1ccc(O)cc1)C1CCCCCC1 (racemic)	12 nM	1.2 nM	AUC [3]: 694 ng·h/mL; Activity (PC-3 [4]): 10 mg/kg; half-life [15]: 2.1 h; AUC [16]: 2290 ng·h/mL; half-life [5]: 1.3 h; selectivity ratio [6]: 8; MTD [7]: > 40 mg/kg
O=C1Nc2c(ccc(F)c2F)C1(c1ccc(O)cc1)C1CCCCCCC1 (racemic)	> 1000 nM	> 1000 nM	
O=C1Nc2c(ccc(F)c2F)C1(CC1CCCCC1)c1ccc(O)cc1 (racemic)	> 1000 nM	102 nM	
O=C1Nc2c(ccc(F)c2F)C1(Cc1ccccc1)c1ccc(O)cc1 (racemic)	> 1000 nM	> 1000 nM	
O=C1Nc2ccccc2C1(c1ccc(O)cc1)c1ccc(F)cc1 (racemic)	> 1000 nM	28 nM	
O=C1Nc2ccccc2C1(c1ccc(O)cc1)C1CCCCCC1 (racemic)	> 1000 nM	247 nM	
Cc1cccc2c1NC(=O)C2(c1ccc(O)cc1)C1CCCCCC1 (racemic)	> 1000 nM	> 1000 nM	
COc1ccc(C2(c3ccc(O)cc3)C(=O)Nc3c2ccc(F)c3F)cc1 (stereo in doubt; form 1)			IC50 (PC-3 [1]; pc-3): 2 nM; IC50 (MCF7 [2]; mcf7): 2.1 nM
O=C1Nc2c(ccc(F)c2F)C1(c1ccc(O)cc1)C1CCCCC1 (stereo in doubt; form 1)			IC50 (PC-3 [1]; pc-3): 9.2 nM; IC50 (MCF7 [2]; mcf7): 18 nM
COc1ccc(C2(c3ccc(O)cc3)C(=O)Nc3c2ccc(F)c3F)cc1 (stereo in doubt; form 2)			IC50 (PC-3 [1]; pc-3): > 1000 nM; IC50 (MCF7 [2]; mcf7): > 1000 nM
O=C1Nc2c(ccc(F)c2F)C1(c1ccc(O)cc1)C1CCCCC1 (stereo in doubt; form 2)			IC50 (PC-3 [1]; pc-3): > 1000 nM; IC50 (MCF7 [2]; mcf7): > 1000 nM
O=C1Nc2ccccc2C1(c1ccc(O)cc1)c1ccc(O)cc1 [OXYPHENISATINE]	> 1000 nM		inhibition at 0.5 µM (MCF7 [17]): 73%
